{"source": "ChEMBL document CHEMBL3616378", "about": "(J Med Chem, 2015)", "key": {"[1]": {"molecular_target": "Metabotropic glutamate receptor 2 (Homo sapiens, UniProt Q14416, E273D)", "sequence (Q14416 19-872 E273D limits assumed)": "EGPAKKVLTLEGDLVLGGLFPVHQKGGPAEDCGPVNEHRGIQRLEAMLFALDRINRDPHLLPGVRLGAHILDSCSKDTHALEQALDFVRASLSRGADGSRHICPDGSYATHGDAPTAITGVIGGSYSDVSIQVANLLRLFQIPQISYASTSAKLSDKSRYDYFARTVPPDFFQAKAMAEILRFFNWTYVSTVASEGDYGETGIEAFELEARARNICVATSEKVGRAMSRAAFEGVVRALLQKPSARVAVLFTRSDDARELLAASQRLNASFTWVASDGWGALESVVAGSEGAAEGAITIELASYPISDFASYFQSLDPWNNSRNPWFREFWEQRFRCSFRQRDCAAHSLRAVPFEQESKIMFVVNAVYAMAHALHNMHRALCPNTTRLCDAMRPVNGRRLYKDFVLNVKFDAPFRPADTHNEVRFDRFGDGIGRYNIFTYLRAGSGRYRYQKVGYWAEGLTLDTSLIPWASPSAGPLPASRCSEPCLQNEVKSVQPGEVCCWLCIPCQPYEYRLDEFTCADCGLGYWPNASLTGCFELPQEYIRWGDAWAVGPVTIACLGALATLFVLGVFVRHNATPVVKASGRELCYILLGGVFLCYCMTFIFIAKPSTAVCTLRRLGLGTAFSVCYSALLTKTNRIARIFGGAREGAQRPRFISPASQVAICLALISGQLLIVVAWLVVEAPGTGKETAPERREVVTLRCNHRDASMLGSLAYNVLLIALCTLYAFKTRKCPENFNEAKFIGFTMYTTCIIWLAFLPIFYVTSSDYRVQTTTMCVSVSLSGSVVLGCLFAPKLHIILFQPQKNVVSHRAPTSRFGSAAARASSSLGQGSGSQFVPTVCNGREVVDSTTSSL", "assay": "Agonist activity at human recombinant mGlu2 receptor E273D mutant expressed in AV12 cells assessed as stimulation of Ca2+ mobilization after 1 hr by FLIPR assay", "assay_type": "functional, cell-based"}, "[2]": {"molecular_target": "Metabotropic glutamate receptor 3 (Homo sapiens, UniProt Q14832, D279E)", "sequence (Q14832 23-879 D279E limits assumed)": "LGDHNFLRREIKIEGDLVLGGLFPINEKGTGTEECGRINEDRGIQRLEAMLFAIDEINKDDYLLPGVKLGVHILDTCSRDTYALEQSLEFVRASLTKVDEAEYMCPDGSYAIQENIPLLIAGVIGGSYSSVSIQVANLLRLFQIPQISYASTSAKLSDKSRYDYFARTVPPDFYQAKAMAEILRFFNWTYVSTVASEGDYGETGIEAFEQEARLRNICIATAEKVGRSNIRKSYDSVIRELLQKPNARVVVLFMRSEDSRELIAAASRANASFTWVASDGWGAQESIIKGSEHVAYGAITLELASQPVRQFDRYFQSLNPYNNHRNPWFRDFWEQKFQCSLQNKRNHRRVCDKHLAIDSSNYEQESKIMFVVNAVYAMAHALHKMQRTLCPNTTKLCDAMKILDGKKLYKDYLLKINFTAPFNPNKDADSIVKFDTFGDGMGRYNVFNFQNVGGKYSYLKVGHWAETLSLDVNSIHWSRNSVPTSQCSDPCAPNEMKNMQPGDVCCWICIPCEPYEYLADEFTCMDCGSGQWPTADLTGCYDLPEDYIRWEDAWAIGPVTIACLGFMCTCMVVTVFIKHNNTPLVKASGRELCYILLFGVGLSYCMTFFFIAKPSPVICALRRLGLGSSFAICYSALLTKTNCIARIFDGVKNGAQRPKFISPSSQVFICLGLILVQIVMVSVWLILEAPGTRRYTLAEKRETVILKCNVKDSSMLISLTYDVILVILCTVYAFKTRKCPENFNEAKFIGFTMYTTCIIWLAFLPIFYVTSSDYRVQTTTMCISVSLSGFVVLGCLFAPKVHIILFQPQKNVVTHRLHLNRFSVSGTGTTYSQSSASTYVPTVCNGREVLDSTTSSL", "assay": "Agonist activity at human recombinant mGlu3 receptor D279E mutant expressed in AV12 cells assessed as stimulation of Ca2+ mobilization after 1 hr by FLIPR assay", "assay_type": "functional, cell-based"}, "[3]": {"assay": "Metabolic stability of the compound in mouse hepatocytes assessed as loss of compound at 2 uM", "assay_type": "ADME, cell-based, Hepatocyte", "conditions": "read-out: Drug degradation", "outline": "(§1)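 Hepatocytes from mouse, rat, dog and human; compound tested at 2 µM; percent loss of parent compound measured.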"}, "[4]": {"assay": "Metabolic stability of the compound in rat hepatocytes assessed as loss of compound at 2 uM", "assay_type": "ADME, cell-based, Hepatocyte", "conditions": "read-out: Drug degradation", "outline": "as §1"}, "CYP2C9": {"molecular_target": "CYP2C9 (Homo sapiens, UniProt P11712)", "sequence (P11712 whole entry, canonical isoform)": "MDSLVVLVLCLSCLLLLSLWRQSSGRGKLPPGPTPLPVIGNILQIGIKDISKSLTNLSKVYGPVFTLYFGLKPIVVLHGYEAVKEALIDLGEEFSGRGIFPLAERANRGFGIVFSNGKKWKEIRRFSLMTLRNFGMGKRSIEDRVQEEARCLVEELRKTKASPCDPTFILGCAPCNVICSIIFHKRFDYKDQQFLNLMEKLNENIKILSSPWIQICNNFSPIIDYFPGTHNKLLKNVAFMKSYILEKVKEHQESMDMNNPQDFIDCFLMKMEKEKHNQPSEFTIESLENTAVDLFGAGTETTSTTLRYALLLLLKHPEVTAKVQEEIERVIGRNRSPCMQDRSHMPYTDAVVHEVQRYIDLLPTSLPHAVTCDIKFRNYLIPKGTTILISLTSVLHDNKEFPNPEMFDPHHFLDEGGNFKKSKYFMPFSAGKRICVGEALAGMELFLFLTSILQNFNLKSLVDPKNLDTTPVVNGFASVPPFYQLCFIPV", "assay": "Inhibition of human CYP2C9 at 10 uM", "assay_type": "ADME", "outline": "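Inhibition of human CYP isoforms was measured with the compound tested at 10 µM.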"}, "[5]": {"assay": "Half life in Sprague-Dawley rat at 10 mg/kg, ip", "assay_type": "ADME, organism-based", "conditions": "in vivo", "outline": "(§2)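 Fasted male Sprague–Dawley rats (~250 g) received a single dose of compound dissolved in water and adjusted to pH 7–7.5 with NaOH, given iv, by oral gavage or ip. Serial blood samples (11–12 per rat) were drawn from a jugular vein catheter into EDTA and kept frozen. Plasma was mixed with methanol:water (1:1) containing an analogue internal standard for analysis. Mean plasma parameters are reported.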"}, "[6]": {"assay": "Bioavailability in Sprague-Dawley rat at 10 mg/kg, ip", "assay_type": "ADME, organism-based", "conditions": "in vivo", "outline": "as §2"}, "[7]": {"assay": "Plasma concentration in Sprague-Dawley rat at 1 mg/kg, ip after 4 hrs", "assay_type": "ADME, organism-based", "outline": "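Separate experiment: single ip doses of 1, 3 and 10 mg/kg to rats, compound in water adjusted to pH 7–7.5 with NaOH; plasma (with csf) sampled at 0.5, 1 and 4 h; mean plasma concentrations ± SEM reported.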"}, "[8]": {"molecular_target": "Metabotropic glutamate receptor 1 (Homo sapiens, UniProt Q13255)", "sequence (Q13255 whole entry)": "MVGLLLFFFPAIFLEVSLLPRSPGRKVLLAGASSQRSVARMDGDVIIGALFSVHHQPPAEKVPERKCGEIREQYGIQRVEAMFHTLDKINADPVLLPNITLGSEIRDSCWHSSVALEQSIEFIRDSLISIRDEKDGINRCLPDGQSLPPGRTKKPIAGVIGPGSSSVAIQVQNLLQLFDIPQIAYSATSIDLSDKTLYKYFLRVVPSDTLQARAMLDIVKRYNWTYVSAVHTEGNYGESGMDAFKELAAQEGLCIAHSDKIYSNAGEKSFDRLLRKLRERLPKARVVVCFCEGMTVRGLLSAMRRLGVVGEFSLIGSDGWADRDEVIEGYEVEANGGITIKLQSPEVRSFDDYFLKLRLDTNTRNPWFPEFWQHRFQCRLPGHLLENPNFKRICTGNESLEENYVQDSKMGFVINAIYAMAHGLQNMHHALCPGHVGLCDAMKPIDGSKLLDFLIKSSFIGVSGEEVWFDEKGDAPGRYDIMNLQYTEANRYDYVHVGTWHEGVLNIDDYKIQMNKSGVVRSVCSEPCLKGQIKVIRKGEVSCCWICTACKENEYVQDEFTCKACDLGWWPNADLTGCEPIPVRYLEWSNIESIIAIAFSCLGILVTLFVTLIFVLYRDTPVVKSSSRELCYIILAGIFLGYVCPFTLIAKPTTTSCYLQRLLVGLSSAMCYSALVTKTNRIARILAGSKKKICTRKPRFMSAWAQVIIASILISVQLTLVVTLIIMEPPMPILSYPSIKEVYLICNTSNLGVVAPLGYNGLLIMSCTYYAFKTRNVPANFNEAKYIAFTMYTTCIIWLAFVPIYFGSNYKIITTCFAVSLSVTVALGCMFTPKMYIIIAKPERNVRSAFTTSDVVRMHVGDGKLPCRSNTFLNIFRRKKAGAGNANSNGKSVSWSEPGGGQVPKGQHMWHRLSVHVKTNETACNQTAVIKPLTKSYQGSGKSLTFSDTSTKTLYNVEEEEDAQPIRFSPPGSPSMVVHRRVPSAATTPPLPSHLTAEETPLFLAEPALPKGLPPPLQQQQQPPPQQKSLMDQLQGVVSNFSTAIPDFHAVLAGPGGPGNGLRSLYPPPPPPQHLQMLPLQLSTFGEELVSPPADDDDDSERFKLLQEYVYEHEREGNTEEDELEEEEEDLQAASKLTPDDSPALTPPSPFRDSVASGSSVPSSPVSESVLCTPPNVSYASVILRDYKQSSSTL", "assay": "Agonist activity at human recombinant mGlu1 receptor expressed in AV12 cells assessed as stimulation of Ca2+ mobilization after 1 hr by FLIPR assay", "assay_type": "functional, cell-based"}, "[9]": {"molecular_target": "Metabotropic glutamate receptor 5 (Homo sapiens, UniProt P41594)", "sequence (P41594 whole entry)": "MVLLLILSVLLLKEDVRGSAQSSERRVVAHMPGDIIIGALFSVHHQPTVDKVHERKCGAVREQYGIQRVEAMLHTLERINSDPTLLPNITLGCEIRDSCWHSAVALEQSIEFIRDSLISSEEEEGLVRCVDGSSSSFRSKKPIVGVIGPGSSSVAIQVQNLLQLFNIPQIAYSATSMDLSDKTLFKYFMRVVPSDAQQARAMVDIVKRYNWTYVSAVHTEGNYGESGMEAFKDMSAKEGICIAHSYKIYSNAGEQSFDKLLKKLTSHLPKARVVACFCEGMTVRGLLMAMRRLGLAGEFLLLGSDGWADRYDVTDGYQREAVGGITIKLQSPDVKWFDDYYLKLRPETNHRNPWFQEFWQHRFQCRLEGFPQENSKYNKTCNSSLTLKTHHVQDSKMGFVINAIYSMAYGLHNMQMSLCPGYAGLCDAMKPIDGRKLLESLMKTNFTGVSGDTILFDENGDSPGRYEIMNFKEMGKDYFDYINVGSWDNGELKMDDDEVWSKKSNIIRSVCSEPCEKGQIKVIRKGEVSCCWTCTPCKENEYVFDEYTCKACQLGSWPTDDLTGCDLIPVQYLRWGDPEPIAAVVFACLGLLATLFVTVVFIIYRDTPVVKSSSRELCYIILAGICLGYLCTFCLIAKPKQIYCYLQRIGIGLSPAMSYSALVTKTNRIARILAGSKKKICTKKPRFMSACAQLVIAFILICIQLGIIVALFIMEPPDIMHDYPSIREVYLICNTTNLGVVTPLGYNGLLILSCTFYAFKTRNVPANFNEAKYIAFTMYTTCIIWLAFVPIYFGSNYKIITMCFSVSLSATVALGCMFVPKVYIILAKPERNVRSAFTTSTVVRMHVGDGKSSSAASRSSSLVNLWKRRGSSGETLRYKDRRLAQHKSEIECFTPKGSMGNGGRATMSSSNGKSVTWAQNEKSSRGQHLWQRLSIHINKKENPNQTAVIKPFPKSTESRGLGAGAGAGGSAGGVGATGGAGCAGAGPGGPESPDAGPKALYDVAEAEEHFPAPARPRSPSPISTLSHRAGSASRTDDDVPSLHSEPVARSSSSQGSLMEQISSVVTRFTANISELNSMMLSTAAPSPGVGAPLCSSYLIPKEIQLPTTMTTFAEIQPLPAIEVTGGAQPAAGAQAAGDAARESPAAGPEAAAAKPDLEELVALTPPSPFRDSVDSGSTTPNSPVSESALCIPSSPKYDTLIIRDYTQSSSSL", "assay": "Agonist activity at human recombinant mGlu5 receptor expressed in AV12 cells assessed as stimulation of Ca2+ mobilization after 1 hr by FLIPR assay", "assay_type": "functional, cell-based"}, "[10]": {"assay": "Drug level in Sprague-Dawley rat cerebrospinal fluid at 1 mg/kg, ip after 4 hrs", "assay_type": "ADME, organism-based", "conditions": "read-out: Drug uptake", "outline": "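Male Sprague–Dawley rats received single ip doses of 1, 3 or 10 mg/kg. Cerebrospinal fluid and plasma levels were determined at 0.5, 1 and 4 h. Mean csf concentration (nM ± SEM) is reported.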"}}}
{"compound": "N[C@@]1(C(=O)O)C[C@@H](Sc2nc[nH]n2)[C@H]2[C@H](C(=O)O)[C@H]21", "values": [{"measurement": "EC50", "setting": "[1]", "value": 46.3, "unit": "nM"}, {"measurement": "EC50", "setting": "[2]", "value": 2180, "unit": "nM"}, {"measurement": "metabolised at 2 µM", "setting": "[3]", "value": "< 10", "unit": "%"}, {"measurement": "metabolised at 2 µM", "setting": "[4]", "value": "< 10", "unit": "%"}, {"measurement": "inhibition at 10 µM", "setting": "CYP2C9", "value": "< 10", "unit": "%"}, {"measurement": "half-life", "setting": "[5]", "value": 5.2, "unit": "h"}, {"measurement": "bioavailability", "setting": "[6]", "value": 88, "unit": "%"}, {"measurement": "concentration at 4 h", "setting": "[7]", "value": 314, "unit": "nM"}, {"measurement": "EC50", "setting": "[8]", "value": "> 25000", "unit": "nM"}, {"measurement": "EC50", "setting": "[9]", "value": "> 25000", "unit": "nM"}, {"measurement": "concentration at 4 h", "setting": "[10]", "value": 9.7, "unit": "nM"}]}
